Screening data (PubChem)
In the library only some 9.6% were active in any assay of this set; here they are far more common.
APP transl inh = APP translation inhibition; 190,000 tested, 0.82% active; SH-SY5Y APP 5'UTR-luciferase reporter, luminescence; inhibition, % at 2 µM;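 active = inhibition above a set limit, derived from the sample mean plus 3 SD, cut at about 45% in these data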
L major viab = inhibitors of Leishmania major promastigote growth | AID 1063 | Leishmania major promastigotes, resazurin fluorescence viability | inhibition, % at 10 µM | 200,000 tested, 9% active; in the data active = inhibition above about 50%;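 also: promastigotes grown with compound for 44 hours at 28 °C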
b-catenin transl = alters nuclear translocation of beta-catenin in HeLa cells | immunofluorescence imaging | nuclear translocation activity, % at 5 µM | 190,000 tested, 0.3% active;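 active = nuclear translocation activity above 50% at 5 µM, with a well cell count of 50 or more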;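 also: per-cell ratio of nuclear to cytoplasmic median beta-catenin stain intensity; plate controls were DMSO negative control for no effect and GSK-3 inhibitor IX positive control for full effect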
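System: Human HeLa cells, endogenous beta-catenin | Compound dosing: 5 µM primary, 0.02–20 µM confirmation | Timing: 24 h compound exposure at 37°C, 5% CO2 | Measured by: Fluorescence imaging of beta-catenin antibody stain plus DAPI | Read-out basis: % activation of per-cell nuclear versus cytoplasmic median beta-catenin signal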
BaF3 parental = counter-screen for JAK2V617F inhibitors: parental Ba/F3 viability inhibitors; CellTiter-Glo ATP luminescence; inhibition, % at 5.6 µM; 220,000 tested, 1.1% active; AID 1486;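 active = inhibition above a per-campaign cutoff, the mean inhibition of all tested compounds plus 3 SD, cut at about 27% in these data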;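 also: 0% = DMSO wells and 100% = JAK Inhibitor I control wells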
MT stabilizer = microtubule stabilizers in HeLa cells. 200,000 tested, 0.83% active. % tubulin-high responders, % at 10 µM. HeLa tubulin immunostaining HCS, 24 h; share of cells brighter than vehicle mean+2SD;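 active = plate Z-score above 3 for both tubulin-high and condensed-nucleus cell shares, with cell loss under 80%, at 10 µM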;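 also: anti alpha tubulin signal scored within the nucleus-defined area of each cell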
Ba/F3 V617F tox = loss of viability in JAK2V617F-driven Ba/F3 cells; Ba/F3 EpoR-JAK2V617F viability, ATP luminescence; inhibition, % at 5.6 µM; 220,000 tested, 1.1% active; AID 1446;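 active = inhibition above the campaign mean plus 3 SD over all tested compounds, cut at about 24% in these data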;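 also: cytokine-independent growth of Ba/F3 cells driven by EpoR plus mutant JAK2; 0% = DMSO-treated cells and 100% = JAK inhibitor I control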
The depositor's hits bear a star; x = no result given.

SMILES	APP transl inh	L major viab	b-catenin transl	BaF3 parental	MT stabilizer	Ba/F3 V617F tox
CCOC(=O)c1c(C)nc2sc(C(=O)Nc3ccc(OC)cc3)c(N)c2c1-c1ccc(OC)cc1	2	21	-6	7	24*	2
CC(C)(C)c1cc(NC(=O)c2ccco2)n(-c2ccccc2)n1	-11	-4	1	1	3	-3
Cc1ccc(S(=O)(=O)N(CC(=O)N2CCN(c3ccc(F)cc3)CC2)C2CCCCC2)cc1	-4	59*	0	3	3	2
Cc1cc(C)cc(OCC(=O)N/N=C/c2ccc([N+](=O)[O-])o2)c1	-1	96*	0	11	2	4
Cc1ccc(NS(=O)(=O)c2cc(OCC(N)=O)c(C)cc2Cl)cc1	11	79*	1	1	6	-3
CON/C=N/C(=S)Nc1ncc(C(F)(F)F)cc1Cl	-15	-3	2	4	5	2
COc1ccc(C2=NOC(C(=O)NCc3cccs3)C2)cc1 (configuration not stated)	2	-4	x	3	2	0
CCOC(=O)N1CCC(NC(=O)c2ccc3c(c2)sc2nc(-c4ccc(OC)cc4)cn23)CC1	-1	0	0	27*	4	0
O=S(=O)(Cc1noc(-c2ccccc2Cl)n1)c1ccccn1	x	x	1	-3	x	-3
CC(=O)Nc1ccc(NC(=O)C(Sc2ccccc2)c2ccccc2)cc1 (configuration not stated)	x	x	1	0	x	-3
O=C(CN1CCN(Cc2ccccc2)CC1)Nc1cccc(S(=O)(=O)N2CCCCCC2)c1	2	79*	-1	1	2	-1
COCCCNCCCCOc1ccccc1-c1ccccc1	1	98*	-2	5	3	0
COc1cc(/C=C2/NC(=O)N(c3cccc(Cl)c3)C2=O)ccc1O	55*	-8	7	76*	3	100*
CCOC(=O)COc1cccc2c(=O)n(CC(=O)NCc3ccc4c(c3)OCO4)ccc12	-17	-5	64*	1	19*	-3
Cc1ccc(C(C)C)c(OCCNS(C)(=O)=O)c1	5	-2	2	2	3	-3
Cc1ccc(NC(=O)COc2ccc(/C(N)=N/O)cc2)cc1C	14	-10	-2	5	2	5
COC(=O)CCC(=O)NC(=S)Nc1ccc(S(=O)(=O)Nc2cc(OC)nc(OC)n2)cc1	-8	-7	x	5	3	0
O=P(O)(O)c1cc(-c2ccccc2)oc1-c1ccccc1	x	x	1	28*	x	-1
O=[N+]([O-])c1ccc(NCCNS(=O)(=O)c2ccccc2)c(C(F)(F)F)c1	11	79*	0	3	0	-2
Cn1cc(CC(=O)NCCN2CCOCC2)c2ccccc21	-20	-5	-3	10	2	3
O=C(O)CC(NNC(=O)c1ccccc1)C(=O)Nc1cccc([N+](=O)[O-])c1 (configuration not stated)	x	x	-1	-3	x	-2
COc1ccc(C(=S)N2CCN(c3ccccc3C)CC2)cc1	x	x	0	2	x	-4
O=C(CC1C(=O)N(c2ccccc2)C(=S)N1c1ccccc1)c1ccc(Br)cc1 (configuration not stated)	-16	51*	-2	7	1	-4
Cc1ccc(S(=O)(=O)N2CN(Cc3ccco3)c3nc4ccccc4nc32)cc1	-16	58*	5	-1	3	-2
Cc1ccc(-n2ncc3c(NCc4ccco4)ncnc32)cc1C	-129	-3	0	-1	9.4*	-4
SMILES	APP transl inh	L major viab	b-catenin transl	BaF3 parental	MT stabilizer	Ba/F3 V617F tox
O=C(NC(=S)NCc1ccccc1)C1CC1	-24	-2	-1	4	2	2
O=C1C=CC(O)(c2cc(=O)c3c(O)cc(O)cc3o2)C=C1	41	70*	29	47*	59	44*
Oc1ccc(-c2cn3c(n2)SCC3)cc1O	20	98*	x	0	2	-2
O=C(Nc1ccccc1N1CCOCC1)C1CCN(S(=O)(=O)c2ccccc2F)CC1	13	56*	-1	6	2	2
O=C(N/N=C/c1ccco1)c1cccc(N2CCCC2=O)c1	-17	18	1	7	4	2
CCOC(=O)c1ccc(NC(=O)CSCc2ccco2)cc1	-6	89*	0	-5	3	-6
CC(=O)c1ccc(N2CCN(c3ccc(S(=O)(=O)NCCN(C)C)cc3[N+](=O)[O-])CC2)cc1	x	x	0	-6	x	0
CCOC(=O)C1(CCc2ccccc2)CCN(Cc2nccn2CC)CC1	-7	31	0	4	2	2
Cc1sc2ncnc(NCC3(N4CCOCC4)CCCCC3)c2c1C	-12	3	x	-1	3	-4
COc1cc(NC(=O)c2ccccc2)cc(OC)c1	-91	-7	-1	1	5	-3
O=C(N/N=C/c1sc2ccccc2c1O)c1ccccc1	53*	98*	x	6	8	-3
O=S(=O)(NCc1ccco1)c1ccccc1Br	x	x	-1	x	x	x
Cc1c(CN2CCC(CO)(Cc3cccc(C(F)(F)F)c3)CC2)c2ccccc2n1C	-7	87*	-3	2	3	0
Cn1c(SCC(=O)Nc2ccccc2)nnc1-c1ccc2nonc2c1	x	x	0	0	x	6
CCN(CCO)C1CC(=O)N(c2ccccc2C)C1=O (configuration not stated)	-2	60*	1	0	1	-1
O=C(OC(C(=O)NC1CCCC1)c1ccncc1)C1=Cc2ccccc2OC1 (configuration not stated)	-5	0	0	0	3	0
N#Cc1c(-c2ccccc2)cc(-c2ccccc2)nc1SCc1nnc(-c2ccccc2)o1	4	60*	x	0	2	-5
O=C(Cc1ccc(S(=O)(=O)N2CCCC2)s1)Nc1nc2c(s1)CCCC2	-41	85*	x	6	3	-1
COC(=O)c1ccccc1NC(=O)CN1CCC(n2nnc3cc(C(F)(F)F)ccc32)CC1	6	15	3	-2	2	-3
Cc1cc(C)cc(NC(=O)CCN2CCCC2)c1	-8	-4	-2	9	3	1
CCOC(=O)c1csc(N)c1-c1ccc([N+](=O)[O-])cc1	x	x	0	1	x	-2
Cc1ccc(C(=O)NC(=S)/C=C2\N(C)c3ccccc3C2(C)C)cc1	-5	22	-1	36*	3	4
CN(C)S(=O)(=O)Nc1ccc(Oc2ccccc2)cc1	13	82*	-1	4	3	1
CCOc1ccc(C(F)(F)F)cc1NC(=O)COc1ccc(C(F)(F)F)cc1[N+](=O)[O-]	1	-4	-1	1	3	1
Cc1c(Cl)c(C(F)(F)F)nn1CC(=O)N1CCSCC1	14	-2	-1	6	4	-1
